# In paper PMC7704867 (Biochimica et biophysica acta. Biomembranes, 2020):
# Ends that are not written are not given here. Peptide text beside a SMILES is read from it. * marks the point of attachment. DOTA = O=C(O)CN1CCN(CC(=O)O)CCN(CC(=O)*)CCN(CC(=O)O)CC1
# B1: Ac-SW-S/E (peptide)
# peptide: Ac-CFLHFGKTGESGPLQ
# B2: Ac-SW-TS/EE (peptide)
# peptide: Ac-CFLHFGKEGESGPLQ
# B3: Ac-SW-T/E (peptide)
# peptide: Ac-CFLHFGKEGSSGPLQ
# B4: Y-DOTA-SW (peptide)
# peptide: {DOTA}-GFLHFGKTGSSGPLQ
# modifications: also: N-terminal DOTA chelated with Y3+
# B5: Ac-SW-F/A (peptide)
# peptide: Ac-CFLHAGKTGSSGPLQ
# B6: Ac-SW, CEACAM1 short form 15 amino acid peptide (peptide)
# peptide: Ac-CFLHFGKTGSSGPLQ
# B7: Ac-LW, CEACAM1 long form 15 amino acid peptide (peptide)
# peptide: Ac-CFLHFGKTGRASDQR
# Tested on: AnxA2
# Assay: not given
# Assay type: binding, human
# Conditions: 60 μM peptide, up to molar ratio 1:1, 1H-15N HSQC, 25°C, pH 5.5
# How it was run: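 Recombinant human AnxA2 (C-terminal thrombin site and His tag, expressed in E. coli C41(DE3)) titrated up to 1:1 molar ratio into uniformly 15N-labelled 12-residue CEACAM1-SF peptide (Trx-SMT3 fusion grown in M9/15NH4Cl, Ulp1-cleaved, HPLC-purified) at 60 μM. Buffer: 50 mM NaAc-d3, 2 mM DTT, 5% D2O. 1H-15N HSQC at 700 MHz with cryoprobe; chemical shift perturbations monitored.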
row,Molecule,chemical shift perturbation of peptide on titration with AnxA2
1,453-HFGKTGSSGPLQ-464 [^15N-SW-12],no chemical shift perturbation

# Molecular target: S100A10-AnxA2Nter fusion protein [S100A10(1–92)-ENLYFQGD linker-AnxA2 peptide (1–13)]
# Assay: NMR titration
# Conditions: not given
row,Kd,Molecule
1,1580 µM,B1
2,3530 µM,B2
3,2330 µM,B3
4,1070 µM,B4
5,2100 µM,B5
6,880 µM,B6
7,1220 µM,B7

# Same assay, conditions: scale: peptides per S100A10-AnxA2Nter fusion dimer
row,stoichiometry N,Molecule
1,2,B6

# Molecular target: Ac-^15N-F454G458G461-SW
# Assay: NMR titration
# Conditions: not given
row,Kd,Molecule
1,460 µM,S100A10-AnxA2Nter fusion protein [S100A10(1–92)-ENLYFQGD linker-AnxA2 peptide (1–13)]

# Molecular target: 15N-S100A10-AnxA2Nter fusion protein (Homo sapiens, UniProt P60903)
# Assay: not given
# Assay type: binding
# Conditions: not given
row,Kd,Molecule
1,2330 ± 390 µM,CC(=O)N[C@@H](CS)C(=O)N[C@@H](Cc1ccccc1)C(=O)N[C@@H](CC(C)C)C(=O)N[C@@H](Cc1c[nH]cn1)C(=O)N[C@@H](Cc1ccccc1)C(=O)NCC(=O)N[C@@H](CCCCN)C(=O)N[C@@H](CCC(=O)O)C(=O)NCC(=O)N[C@@H](CO)C(=O)N[C@@H](CO)C(=O)NCC(=O)N1CCC[C@H]1C(=O)N[C@@H](CC(C)C)C(=O)N[C@@H](CCC(N)=O)C(=O)O [Ac-SW-T/E] (Ac-CFLHFGKEGSSGPLQ-OH)
2,1580 ± 200 µM,CC(=O)N[C@@H](CS)C(=O)N[C@@H](Cc1ccccc1)C(=O)N[C@@H](CC(C)C)C(=O)N[C@@H](Cc1c[nH]cn1)C(=O)N[C@@H](Cc1ccccc1)C(=O)NCC(=O)N[C@@H](CCCCN)C(=O)N[C@H](C(=O)NCC(=O)N[C@@H](CCC(=O)O)C(=O)N[C@@H](CO)C(=O)NCC(=O)N1CCC[C@H]1C(=O)N[C@@H](CC(C)C)C(=O)N[C@@H](CCC(N)=O)C(=O)O)[C@@H](C)O [Ac-SW-S/E] (Ac-CFLHFGKTGESGPLQ-OH)
3,2100 ± 810 µM,CC(=O)N[C@@H](CS)C(=O)N[C@@H](Cc1ccccc1)C(=O)N[C@@H](CC(C)C)C(=O)N[C@@H](Cc1c[nH]cn1)C(=O)N[C@@H](C)C(=O)NCC(=O)N[C@@H](CCCCN)C(=O)N[C@H](C(=O)NCC(=O)N[C@@H](CO)C(=O)N[C@@H](CO)C(=O)NCC(=O)N1CCC[C@H]1C(=O)N[C@@H](CC(C)C)C(=O)N[C@@H](CCC(N)=O)C(=O)O)[C@@H](C)O [Ac-SW-F/A] (Ac-CFLHAGKTGSSGPLQ-OH)
4,3530 ± 1200 µM,CC(=O)N[C@@H](CS)C(=O)N[C@@H](Cc1ccccc1)C(=O)N[C@@H](CC(C)C)C(=O)N[C@@H](Cc1c[nH]cn1)C(=O)N[C@@H](Cc1ccccc1)C(=O)NCC(=O)N[C@@H](CCCCN)C(=O)N[C@@H](CCC(=O)O)C(=O)NCC(=O)N[C@@H](CCC(=O)O)C(=O)N[C@@H](CO)C(=O)NCC(=O)N1CCC[C@H]1C(=O)N[C@@H](CC(C)C)C(=O)N[C@@H](CCC(N)=O)C(=O)O [Ac-SW-TS/EE] (Ac-CFLHFGKEGESGPLQ-OH)
5,880 ± 100 µM,CC(=O)N[C@@H](CS)C(=O)N[C@@H](Cc1ccccc1)C(=O)N[C@@H](CC(C)C)C(=O)N[C@@H](Cc1c[nH]cn1)C(=O)N[C@@H](Cc1ccccc1)C(=O)NCC(=O)N[C@@H](CCCCN)C(=O)N[C@H](C(=O)NCC(=O)N[C@@H](CO)C(=O)N[C@@H](CO)C(=O)NCC(=O)N1CCC[C@H]1C(=O)N[C@@H](CC(C)C)C(=O)N[C@@H](CCC(N)=O)C(=O)O)[C@@H](C)O [Ac-SW] (Ac-CFLHFGKTGSSGPLQ-OH)
